Laboratory results from ChEMBL document CHEMBL4041470, “Isolation, Structure Elucidation, and Absolute Configuration of Highly Oxygenated Germacranolides from Carpesium cernuum” (J Nat Prod, 2016).

How the values were obtained:
Assay type in all cases: functional, cell-based
A549 = assay: Cytotoxicity against human A549 cells assessed as reduction in cell viability after 72 hrs by MTT assay; conditions: A549, 72 h
Summary of the method: (§1)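 Human cancer cells grown in 96-well plates and exposed for 72 h at 37 °C under 5% CO2. Survival rates read by MTT assay, with doxorubicin as positive control. IC50 reported as the mean of triplicate determinations.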

HCT-116 = assay: Cytotoxicity against human HCT116 cells assessed as reduction in cell viability after 72 hrs by MTT assay; conditions: HCT-116, 72 h; summary of the method: as §1
MDA-MB-231 = assay: Cytotoxicity against human MDA-MB-231 cells assessed as reduction in cell viability after 72 hrs by MTT assay; conditions: MDA-MB-231, 72 h; summary of the method: as §1
BEL-7404 tumor cell line = assay: Cytotoxicity against human Bel7404 cells assessed as reduction in cell viability after 72 hrs by MTT assay; conditions: BEL-7404, 72 h; summary of the method: as §1

| Compound | IC50 (A549) [µM] | IC50 (HCT-116) [µM] | IC50 (MDA-MB-231) [µM] | IC50 (BEL-7404 tumor cell line) [µM] |
| --- | --- | --- | --- | --- |
| C/C=C(/C)C(=O)O[C@H]1[C@@H](O)[C@@H]2[C@H](OC(=O)[C@H]2COC)[C@@H](OC(=O)C(C)CC)[C@@](C)(O)C(=O)CC[C@H]1C (relative stereo) | 90.4 | 58 | > 100 | 62.9 |
| COc1cccc2c1C(=O)c1c(O)c3c(c(O)c1C2=O)C[C@@](O)(C(=O)CO)C[C@@H]3O[C@H]1C[C@H](N)[C@H](O)[C@H](C)O1 [DOXORUBICIN] | 0.015 | 0.007 | 0.13 | 0.13 |
| C=C1C(=O)O[C@H]2[C@H]1[C@H](O)[C@H](OC(=O)/C(C)=C\C)[C@H](C)CCC(=O)[C@](C)(O)[C@@H]2OC(=O)C(C)C | 12.1 | 0.87 | 2.02 | 1.8 |
| C=C1C(=O)O[C@H]2[C@H]1[C@@H](O)[C@]1(O)O[C@@H](C[C@H]1C)C[C@](C)(O)[C@@H]2OC(=O)/C(C)=C\C (relative stereo) | > 100 | > 100 | > 100 | 56.4 |
| C/C=C(/C)C(=O)O[C@H]1[C@@H](O)[C@@H]2[C@H](OC(=O)[C@H]2COC)[C@@H](OC(=O)C(C)C)[C@@](C)(O)C(=O)CC[C@H]1C | > 100 | 49.6 | > 100 | 71.7 |
| C=C1C(=O)O[C@H]2[C@H]1[C@@H](O)[C@]1(O)O[C@@H](C[C@H]1C)C[C@](C)(O)[C@@H]2OC(=O)C(C)C | > 100 | > 100 | > 100 | 81.9 |
| C=C1C(=O)O[C@H]2[C@H]1[C@H](OC(=O)/C(C)=C\C)C(=O)[C@H](C)CCC[C@](C)(O)[C@@H]2OC(=O)C(C)C (relative stereo) | 18.4 | 5.51 | 7.53 | 7.35 |
| C=C1C(=O)O[C@H]2[C@H]1[C@H](O)[C@]1(O)O[C@@H](C[C@H]1C)C[C@](C)(O)[C@@H]2OC(=O)/C(C)=C\C | > 100 | 37.5 | > 100 | 69.6 |
| C/C=C(/C)C(=O)O[C@H]1[C@@H](O)[C@@H]2[C@H](OC(=O)[C@H]2COC)[C@@H](OC(=O)/C(C)=C\C)[C@@](C)(O)C(=O)CC[C@H]1C (relative stereo) | > 100 | 36.4 | > 100 | 88.1 |
| C/C=C(/C)C(=O)O[C@@H]1[C@H]2OC(=O)[C@@H](COC)[C@@H]2[C@H](O)[C@H](OC(=O)CC(C)C)[C@H](C)CCC(=O)[C@]1(C)O | > 100 | 71.5 | > 100 | 79 |
| C=C1C(=O)O[C@H]2[C@H]1[C@H](OC(=O)C(C)C)C(=O)[C@H](C)CCC[C@](C)(O)[C@@H]2OC(=O)C(C)C | 29.9 | 2.65 | 7.48 | 7.32 |
